Reference: PMC3880621 (Journal of medicinal chemistry, 2013)
Blank lines part the entries; values can stand above or below the compound they belong to.

Columns and labels:
[1] = type: physicochemical; conditions: for rate of decomposition of NONO-salicylate derivatives: spontaneous, pH not printed at the place
[2] = Guinea pig serum; type: in vitro ADME; conditions: pH 7.4, 37°C; for first-order rate constant k2 of loss of 241 nm peak: 2% guinea pig serum, second, slow process
Summary of the method: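 Test compound added from a 1000× DMSO stock to 50 μM DTPA in Ca/Mg-free DPBS, pH 7.4, with 2% guinea pig serum at 37°C; blank was buffer plus serum. UV spectra taken every second for 600 s, then every 60–120 s; total scan 2500 s to 62 h. Rate constants from fitting A = ΔAe^(−kt) + A∞.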

[3] = system: HUVECs; assay: MTT cell viability assay, HUVECs; type: cell-based, human; conditions: 48 h, 25-100 μM, n = 1
Summary of the method: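 HUVECs kept in endothelial growth medium at 37°C, 5% CO2, 80% humidity. Seeded at 8,000–10,000 per well, grown overnight, then treated 48 h across a concentration range (prodrugs 0–200 μM). MTT (2 mg/mL solution) added for 1 h at 37°C; medium removed, formazan dissolved in DMSO, absorbance read at 550 nm. One experiment, at least triplicate wells.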

[4] = Stomach ulcerogenicity; type: in vivo, Sprague-Dawley rats; conditions: rats; for ulcer index: 1.38 mmol/kg p.o., 6 h post-administration; for ulcerogenicity compared to control: 1.38 mmol/kg
Summary of the method: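 Sprague-Dawley rats fasted 24 h with water available, then dosed orally at 1.38 mmol/kg suspended in 1.2 mL 1% methylcellulose; controls received vehicle. Killed by CO2 at 6 h; stomachs removed onto ice and lesions inspected under a magnifier, scored by size. Ulcer index = summed ulcer length per stomach, averaged over the animals in the group.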

[5] = system: COX-2; assay: PGE2 levels in A549 cells; type: cell-based, human; conditions: 25 and 50 μM, 24 h
Summary of the method: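 A549 cells grown in RPMI 1640 with 10% FBS and penicillin/streptomycin. Seeded at 50,000 per well, grown 12 h, then given test compound at 25 or 50 μM (0.1% DMSO) for 24 h at 37°C. Supernatant PGE2 measured by competitive EIA (AChE tracer plus monoclonal antibody, overnight at 4°C), developed with Ellman's reagent, absorbance at […]. Triplicate.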

[6] = system: isolated murine ventricular myocytes; type: cell-based, mouse; conditions: 500 μM
[7] = biological target: GAPDH (Homo sapiens, UniProt P04406); assay: GAPDH activity in A549 cells; type: cell-based; conditions: 100 μM, 1 h
Summary of the method: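 A549 cells, seeded at 30,000 per well and grown overnight, exposed to test compound at 100 μM for 1 h at 37°C. Cells lysed in kit lysis buffer for 20 min at 4°C. Lysate mixed with kit mastermix; fluorescence read at 570 nm with excitation at 540 nm. Triplicate; mean ± SD; one-way ANOVA versus untreated control.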

[8] = Fetal bovine serum induced hydrolysis, followed spectrophotometrically; type: in vitro ADME; conditions: pH 7.4, 37°C, n = 1
[9] = system: various cancer cells lines; conditions: read-out: IC50 (cytotoxicity); cited from earlier work
[10] = pH 7.4, PBS with 50 μM DTPA, 37°C

Sequence of GAPDH (P04406 whole entry): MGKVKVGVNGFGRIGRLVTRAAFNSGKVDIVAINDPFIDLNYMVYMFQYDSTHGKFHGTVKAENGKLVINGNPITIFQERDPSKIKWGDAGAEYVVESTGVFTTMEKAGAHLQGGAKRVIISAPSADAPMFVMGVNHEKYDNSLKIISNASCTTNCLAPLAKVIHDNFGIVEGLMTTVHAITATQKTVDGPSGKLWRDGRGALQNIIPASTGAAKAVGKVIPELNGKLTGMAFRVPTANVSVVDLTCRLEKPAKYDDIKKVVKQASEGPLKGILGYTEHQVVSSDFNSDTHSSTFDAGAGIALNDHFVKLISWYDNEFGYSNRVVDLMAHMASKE

Structure (SMILES): CCN(CC)/[N+]([O-])=N/OCOC(=O)c1ccccc1OC(C)=O [DEA/NO-aspirin, O^2-(Acetylsalicyloyloxymethyl)-1-(N,N-diethylamino)-diazen-1-ium-1,2-diolate]
first-order rate constant k2 of loss of 241 nm peak [2]: (1.1 ± 0.6) × 10^−3 s^−1 | first-order rate constant of decomposition at 241 nm [1, 10]: 5.3e-06 s⁻¹ | rate constant of initial growth near 250 nm (production of DEA/NO) ([1]; pH 10, 37°C): (4.5 ± 0.6) × 10^−5 s^−1 | effect on viability of HUVECs [3]: no effect on viability up to 100 μM | ulcer index [4]: 0 | ulcerogenicity compared to control [4]: not significantly increased compared to control

Structure (SMILES): CC(=O)Oc1ccccc1C(=O)OCO/N=[N+](\[O-])NC(C)C [IPA/NO-aspirin, O^2-(Acetylsalicyloyloxymethyl)-1-(N-isopropylamino)-diazen-1-ium-1,2-diolate]
PGE2 levels [5]: decreased most significantly | first-order rate constant k2 of loss of 241 nm peak [2]: (6.5 ± 0.12) × 10^−4 s^−1 | change of time of half-relaxation from peak shortening ([6]; mean ± SEM): −17 ± 3% | increase in sarcomere shortening from control ([6]; n = 12, mean ± SEM): +201 ± 18% | first-order rate constant of decomposition at 241 nm [1, 10]: (2.6 ± 0.2) × 10^−5 s^−1 | rate constant of hydrolysis/decomposition at pH 10 ([1]; pH 10, 37°C): (3.5 ± 0.8) × 10^−3 s^−1 | inhibition of GAPDH activity [7]: highest | effect on viability of HUVECs [3]: no effect on viability up to 100 μM | rate constant of decomposition with FBS [8]: 2.7e-05 s⁻¹ | ulcerogenicity compared to control [4]: not significantly increased compared to control

Structure (SMILES): CC(=O)Oc1ccccc1C(=O)O [aspirin, acetylsalicylic acid, reference compound]
IC50 [9]: > 1000 µM | rate of hydrolysis in the presence of guinea pig serum ([2]; guinea pig serum): (4.7 ± 0.17) × 10^−4 s^−1 | first-order rate constant of spontaneous hydrolysis at 295 nm [1, 10]: 9.8e-06 s⁻¹ | rate constant of hydrolysis/decomposition at pH 10 ([1]; pH 10, 37°C): (1.6 ± 0.5) × 10^−4 s^−1 | ulcer index [4]: 57.4 ± 3.1

The next lines start with the values.

rate of decomposition of NONO-salicylate derivatives [1]: 3.1e-05 s⁻¹
Structure (SMILES): CCN(CC)/[N+]([O-])=N/OCOC(=O)c1ccccc1O [DEA/NO-salicylate, O^2-(2-hydroxybenzoyloxymethyl)-1-(N,N-diethylamino)-diazen-1-ium-1,2-diolate]

rate of decomposition of NONO-salicylate derivatives [1]: 7e-05 s⁻¹
Structure (SMILES): CC(C)N/[N+]([O-])=N/OCOC(=O)c1ccccc1O [IPA/NO-salicylate, O^2-(2-hydroxybenzoyloxymethyl)-1-(N-isopropylamino)-diazen-1-ium-1,2-diolate]

rate constant of hydrolysis/decomposition at pH 10 ([1]; pH 10, 37°C): 4.1 × 10^−4 s^−1
Structure (SMILES): CC(C)N/[N+]([O-])=N/[O-].[Na+] [IPA/NO, sodium 1-(N-isopropylamino)diazen-1-ium-1,2-diolate, reference compound]
